In ChEMBL document CHEMBL4627406, “Amino Acids Bearing Aromatic or Heteroaromatic Substituents as a New Class of Ligands for the Lysosomal Sialic Acid Transporter Sialin” (J Med Chem, 2020):

Key:
Sialin [1] = target: T1, Sialin (Homo sapiens, UniProt Q9NRA2); assay: Non-competitive inhibition of human recombinant-Sialin expressed in HEK293 cells assessed as reduction in [3H]Neu5Ac uptake incubated for 15 mins by liquid scintillation counting method; type: cell-based
T1 sequence (Q9NRA2 whole entry): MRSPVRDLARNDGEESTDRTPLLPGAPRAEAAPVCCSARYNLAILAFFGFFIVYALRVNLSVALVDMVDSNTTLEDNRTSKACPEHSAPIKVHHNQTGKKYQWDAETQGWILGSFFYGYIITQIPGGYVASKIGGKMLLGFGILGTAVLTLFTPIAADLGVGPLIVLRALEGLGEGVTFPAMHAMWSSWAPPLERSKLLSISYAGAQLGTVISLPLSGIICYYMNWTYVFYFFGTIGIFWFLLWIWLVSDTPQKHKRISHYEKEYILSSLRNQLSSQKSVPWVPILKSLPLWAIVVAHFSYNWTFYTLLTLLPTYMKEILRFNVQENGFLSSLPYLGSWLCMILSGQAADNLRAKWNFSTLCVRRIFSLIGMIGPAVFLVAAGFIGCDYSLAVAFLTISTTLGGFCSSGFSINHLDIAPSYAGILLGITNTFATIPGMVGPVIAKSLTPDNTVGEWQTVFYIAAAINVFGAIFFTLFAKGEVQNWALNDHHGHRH

[2] = Lipophilicity, log Pof the compound; type: physicochemical; details: octanol/water
Sialin [3] = target: T1, Sialin; assay: Inhibition of human recombinant-Sialin expressed in HEK293 cells assessed as reduction in [3H]Neu5Ac uptake at 30 to 300 uM incubated for 15 mins by liquid scintillation counting method; type: cell-based
Procedure, shortened: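 HEK293 cells expressing EGFP-human sialin L22G/L23G (sorting mutant at the plasma membrane), assayed 2 days after lipofection. Uptake of [3H]Neu5Ac (12.5 nM) over 15 min at room temperature in MES-Na+ pH 5.0 with inhibitor added together with tracer. Cells washed twice ice-cold, radioactivity counted by liquid scintillation. Dose-response run in triplicate, two to three independent experiments.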

Structure (SMILES)	Ki (Sialin [1]) [µM]	logP [2]	IC50 (Sialin [3]) [µM]	Ki (Sialin [3]) [µM]
CC(C)C[C@H](NC(=O)OCC1c2ccccc2-c2ccccc21)C(=O)O	10.2	4.1	23.3 to 24	–
CC(C)C[C@H](NC(=O)N1CCCCCC1)C(=O)N[C@H](Cc1cn(C)c2ccccc12)C(=O)N[C@H](Cc1ccccn1)C(=O)O	–	2.29	–	20
O=C(N[C@@H](CSCc1cc(=O)oc2cc(O)ccc12)C(=O)O)OCC1c2ccccc2-c2ccccc21	7.8	3.91	2.4 to 2.9	–
